In PMC5280578 (Journal of neurosurgery, 2016):
“And” between values parts separate entries of the source, which are not always exact repeats. Equal values may be shown once. Read-outs that look alike come from different tables or passages of the source.

Tests used:
U87-MG flank xenografts = experiment: Efficacy in ectopic U87-MG flank xenografts; format: in vivo, NSG mice; conditions: 5 mg/kg TMZ, 100 mg/kg nutlin3; 2 treatment cycles
Summary of the method: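 NSG mice received 4 × 10^6 U87-MG cells in the right flank. At approximately 150 mm3, tumor-bearing mice were randomized into cohorts of 6–8. Dosing was oral: vehicle, 5 mg/kg TMZ, 100 mg/kg racemic nutlin3, or the combination, for 2 treatment cycles. Caliper measurements were taken twice weekly, and volume = (α2 × β)/2 (α shorter, β longer dimension). Data are mean ± SEM.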

[1] = Pharmacokinetic analysis of nutlin3 in NSG mice; format: in vivo
Summary of the method: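 Racemic nutlin3 was given orally to NSG mice. Plasma was collected, flash-frozen and kept at −80°C. Drug was recovered by liquid-liquid extraction and quantified by HPLC-MS/MS (API 4000) to derive pharmacokinetic parameters.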

[2] = Nutlin3 concentration in U87-MG flank xenografts; format: in vivo, NSG mice; conditions: 4 hours postadministration
Summary of the method: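 Tumors from NSG mice bearing U87-MG flank xenografts were collected 4 h after oral nutlin3 dosing. A vehicle-treated tumor served as background control. Samples were flash-frozen and stored at −80°C. Nutlin3 was recovered by liquid-liquid extraction and quantified by HPLC-MS/MS (API 4000), with caylin as internal standard. Two tumor samples were analyzed.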

[3] = rats; administration for 10 days; effects reversible; cited from earlier work
[4] = monkeys; administration for 10 days; effects reversible; cited from earlier work
U87-MG cells [5] = conditions: in vitro; cited from earlier work
GBM flank xenografts = conditions: ISA27 alone; cited from earlier work
[6] = format: in vivo, NSG mice; conditions: peripheral blood, three cycles
[7] = test system: GBM10 intracranial tumors; experiment: Survival in orthotopic intracranial GBM10 xenograft model; format: in vivo, NSG mice
GBM10 flank tumors = experiment: Western blot analysis of GBM10 flank tumor lysates; format: in vivo, NSG mice; conditions: 66 mg/kg TMZ, 100 mg/kg nutlin3a, 3 consecutive days; for MDM2 and p53 levels in tumors: 2 hours after last dose
Summary of the method: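 NSG mice received 5 × 10^6 GBM10 cells in the right flank. At approximately 200 mm3, mice were dosed orally for 3 consecutive days with vehicle, 66 mg/kg TMZ, 100 mg/kg nutlin3a (methylcellulose/Tween 80), or the combination. Tumors were harvested 2 h after the last dose. Lysates were made in RIPA buffer with protease/phosphatase inhibitors, run on 4–20% SDS-PAGE, and transferred to nitrocellulose. Detection was by HRP-chemiluminescence, with densitometry normalized to loading control.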

U87-MG cells [8] = experiment: Western blot analysis of target proteins and cell cycle markers; format: cell-based, human
Summary of the method: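 U87-MG cells were treated with vehicle, 25 μM TMZ, 5 μM nutlin3a, or the combination for 24 h or 72 h. RIPA lysates were resolved on 4–20% SDS-PAGE and transferred to nitrocellulose. Primary antibodies were used at 1:1000 and HRP secondaries at 1:5000, with chemiluminescent film detection. Densitometry was normalized to loading control and expressed relative to vehicle. Six independent experiments at 24 h; two at 72 h.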

[9] = Dose-response curves of nutlin enantiomers; conditions: nutlin3a vs nutlin3b; data not shown
[10] = Nutlin3a concentrations in normal brain and intracranial tumor tissue; format: in vivo, NSG mice; conditions: 100 mg/kg nutlin3a; 4 hours
Summary of the method: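 NSG mice carried GBM10, GBM43 or SK28 melanoma cells implanted stereotactically in the right cerebral hemisphere. At 21 days post-implantation, mice received 100 mg/kg nutlin3a orally; tumor-free mice were dosed likewise. After 4 h, plasma and brains were collected and the tumor area was excised. Samples were frozen at −80°C, extracted by liquid-liquid extraction, and assayed by HPLC-MS/MS. Each point is one mouse.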

GBM10 cells [11] = experiment: Wound-healing assay; format: cell-based, human; conditions: 25 μM TMZ, 10 μM nutlin3a; 12 hours
Summary of the method: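 GBM10 monolayers at 80–90% confluence were scratched with a pipette tip. Debris was washed off with medium, cells were rinsed in serum-free DMEM, and the gap was photographed at hour 0. Cells were then cultured in DMEM with 10% FBS containing vehicle, 25 μM TMZ, 10 μM nutlin3a, or the combination for 12 h. The marked gap was imaged every 2 h and its width measured. Three repeats.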

[12] = murine bone marrow; cited from earlier work
U87-MG cells [13] = experiment: Apoptosis assay; format: cell-based, human; conditions: 25 μM TMZ, 1.25 or 5 μM nutlin3a; Day 5 posttreatment
Summary of the method: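 U87-MG cells were treated with vehicle, 25 μM TMZ, 1.25 or 5 μM nutlin3a (DMSO stock diluted in medium), or TMZ/nutlin3a combinations. TMZ was dissolved in PBS or medium and used immediately. On Day 5 post-treatment, cells were stained with Annexin V-FITC and 7-AAD. Early apoptotic and late apoptotic/necrotic fractions were quantified by flow cytometry.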

GBM10 cells [14] = experiment: Western blot analysis of target proteins and cell cycle markers; format: cell-based, human
Summary of the method: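 Cultured GBM10 cells were treated with vehicle, 25 μM TMZ, 10 μM nutlin3a, or the combination for 72 h (cell-cycle markers). A second set received 200 μM TMZ plus 2 μM nutlin3a for 24, 48 or 72 h. RIPA lysates were run on 4–20% SDS-PAGE and transferred to nitrocellulose. Primary antibodies were used at 1:1000 and HRP secondaries at 1:5000, with chemiluminescent detection. Densitometry was normalized to loading control relative to vehicle (24 h: 3 independent experiments).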

GBM10 cells [15] = experiment: Matrigel invasion assay; format: cell-based, human; conditions: 25 μM TMZ, 10 μM nutlin3a; 8 hours
[16] = 25 μM TMZ, 5 μM nutlin3a, 24 hours

COc1ccc(C2=N[C@@H](c3ccc(Cl)cc3)[C@@H](c3ccc(Cl)cc3)N2C(=O)N2CCNC(=O)C2)c(OC(C)C)c1 [nutlin3]
Tumor growth / tumor volume compared with vehicle (U87-MG flank xenografts): significantly slowed tumor growth | Cmax ([1]; NSG, mouse, in vivo, po): 20400 ng/mL and 37 µM | Tmax ([1]; NSG, mouse, in vivo, po): 1 h | Vd/F ([1]; NSG, mouse, in vivo, po): 0.113 L | half-life ([1]; NSG, mouse, in vivo, po): 4.5 h | Cl/F ([1]; racemic nutlin3, NSG mice): 0.29 mL/min | Nutlin3 in U87-MG flank xenografts [2]: detected

CCOc1cc(C(C)(C)C)ccc1C1=N[C@@](C)(c2ccc(Cl)cc2)[C@@](C)(c2ccc(Cl)cc2)N1C(=O)N1CCN(CCCS(C)(=O)=O)CC1 [RG7112]
Platelet production [3]: decreased platelet production | Platelet production [4]: decreased platelet production

O=C1[C@@H]2CS[C@@]3(C(=O)Nc4ccccc43)N2C(=O)N1Cc1ccc(Cl)cc1 [ISA27]
Interaction with TMZ to kill U87-MG cells (U87-MG cells [5]): synergized | Growth of GBM flank xenografts (GBM flank xenografts): inhibited growth

Cn1nnc2c(C(N)=O)ncn2c1=O [TMZ, temozolomide]
White and red blood cell counts compared with vehicle-treated mice ([6]; Day 30 and Day 43): significant decrease | Platelets ([6]; Day 30 only): significantly decreased | Tumor growth / tumor volume compared with vehicle (U87-MG flank xenografts): significant decrease in tumor volume | Survival compared with vehicle or nutlin3a ([7]; 66 mg/kg TMZ once daily, 100 mg/kg nutlin3a, 2 cycles, p < 0.05): significantly increased | Increase in survival compared with vehicle-treated mice ([7]; three 5-day cycles): approximately 13% | p53 (S15) levels in tumors (GBM10 flank tumors): increased | MDM2 and p53 levels in tumors (GBM10 flank tumors): increased | Levels of total p53, p53 (S15) and MDM2 (U87-MG cells [8]; [16]): increased | APE1 level (U87-MG cells [8]; 72 hours): decreased

COc1ccc(C2=N[C@@H](c3ccc(Cl)cc3)[C@@H](c3ccc(Cl)cc3)N2C(=O)N2CCNC(=O)C2)c(OC(C)C)c1 [nutlin3a]
Relative potency of enantiomers [9]: more potent enantiomer | Nutlin3a levels in brain tumor tissues versus normal brain tissue [10]: higher levels | Survival of mice with intracranial GBM tumors, single agent ([7]; 100 mg/kg nutlin3a twice daily, 2 consecutive 5-day cycles): did not increase survival | MDM2 and p53 levels in tumors (GBM10 flank tumors): increased | Cell cycle arrest by cell cycle–specific markers (pRb S780, pHH3, TopoIIα) (U87-MG cells [8]; 5 μM nutlin3a, 25 μM TMZ, 72 hours): arrested in G0/G1 | Levels of total p53, p53 (S15) and MDM2 (U87-MG cells [8]; [16]): increased | p21 levels (U87-MG cells [8]; [16]): increased | APE1 level (U87-MG cells [8]; 72 hours): decreased | GBM10 migration (GBM10 cells [11]): significantly inhibited | Nutlin3a detected in bone marrow [12]: low levels | Early and late apoptotic/necrotic cells compared with control or TMZ alone (U87-MG cells [13]): significant increases | Cell cycle arrest by cell cycle–specific markers (pRb S780, pHH3, TopoIIα) (GBM10 cells [14]; 10 μM nutlin3a, 25 μM TMZ, 72 hours): arrested in G0/G1 | MDM2 and p21 levels (GBM10 cells [14]; 200 μM TMZ, 2 μM nutlin3a, 24 hours): significantly increased | GBM10 invasion (GBM10 cells [15]): significantly inhibited
